The list shows a part of the results. Results filed as inconclusive are left out. A number with no mark means an inactive call. Calls of active or inactive are those of the source.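 Rule for the calls, unless noted: active = thallium entry rate above the same plate's blocked-transporter control wells by more than 3 SD; inconclusive = the two repeat wells disagree; inactive = the rest.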
What was measured:
[1] = biological target: Solute carrier family 12 member 5 (Homo sapiens) (UniProt Q9H2X9); assay: retest of KCC2 transport modulators without sodium – cell-based, HEK293 KCC2, thallium flux, secondary assay, confirmation (AID 1713;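 active = thallium flux slope above the same plate's solvent-only control mean plus 3 SD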); conditions: FluoZin2 fluorescence, at 10 µM, active compounds read high
Chain of Solute carrier family 12 member 5 (Homo sapiens) (Q9H2X9 whole entry, looked up): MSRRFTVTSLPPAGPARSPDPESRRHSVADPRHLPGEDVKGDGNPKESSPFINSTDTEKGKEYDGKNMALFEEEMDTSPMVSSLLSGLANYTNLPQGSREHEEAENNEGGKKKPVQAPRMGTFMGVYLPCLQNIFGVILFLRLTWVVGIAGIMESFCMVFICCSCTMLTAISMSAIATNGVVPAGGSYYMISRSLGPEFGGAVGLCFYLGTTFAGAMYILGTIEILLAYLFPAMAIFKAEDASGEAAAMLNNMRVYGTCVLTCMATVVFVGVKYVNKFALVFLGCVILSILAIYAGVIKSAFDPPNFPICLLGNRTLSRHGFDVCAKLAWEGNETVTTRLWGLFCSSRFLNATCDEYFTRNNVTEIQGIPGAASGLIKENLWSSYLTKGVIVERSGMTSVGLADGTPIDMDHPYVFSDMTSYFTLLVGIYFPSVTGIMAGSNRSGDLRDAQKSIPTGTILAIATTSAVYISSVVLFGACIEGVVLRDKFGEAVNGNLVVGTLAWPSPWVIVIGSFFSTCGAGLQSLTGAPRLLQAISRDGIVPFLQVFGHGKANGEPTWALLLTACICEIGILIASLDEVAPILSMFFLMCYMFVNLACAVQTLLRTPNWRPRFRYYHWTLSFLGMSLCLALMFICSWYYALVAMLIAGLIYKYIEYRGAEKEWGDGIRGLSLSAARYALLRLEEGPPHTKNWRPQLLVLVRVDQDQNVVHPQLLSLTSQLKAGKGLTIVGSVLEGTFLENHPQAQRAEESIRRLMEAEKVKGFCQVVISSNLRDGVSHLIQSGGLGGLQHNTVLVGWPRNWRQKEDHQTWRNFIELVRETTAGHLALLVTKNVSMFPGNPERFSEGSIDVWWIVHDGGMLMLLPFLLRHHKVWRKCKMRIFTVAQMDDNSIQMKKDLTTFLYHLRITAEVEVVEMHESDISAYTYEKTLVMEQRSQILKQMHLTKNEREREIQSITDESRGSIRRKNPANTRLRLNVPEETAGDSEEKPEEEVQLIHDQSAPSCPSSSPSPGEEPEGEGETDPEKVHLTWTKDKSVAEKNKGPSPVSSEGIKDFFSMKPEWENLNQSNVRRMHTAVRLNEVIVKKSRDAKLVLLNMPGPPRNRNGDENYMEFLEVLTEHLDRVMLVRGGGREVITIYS
Method in brief: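 Evaluation: F/F0 slope over 10–20 s post-thallium, baseline-normalized / Material: KCC2-expressing HEK cells / Detection: FluoZin2 fluorescence, 480/540 nm, 1 Hz / Times: 48 min dye loading / Medium: Sodium-free N-methylglucamine chloride buffer / Compound: 10 µM single dose, 0.1% DMSO / Control set: bumetanide and DMSO controls / Probe or stimulus: thallium sulfate stimulus buffer at pH 7.3 / Repeats: duplicates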

[2] = PubChem AID 1714; conditions: HEK293-KCC2 + bumetanide/ouabain, thallium flux FluoZin2; at 10 µM; active compounds read high;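 note: raw slope of fluorescence over initial fluorescence between 10 and 20 s after thallium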
Method in brief: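 Test system: HEK cells expressing the K-Cl cotransporter KCC2 | Compound: One dose, 10 µM, 0.1% DMSO | Replication: Duplicates | Evaluation: Normalized thallium flux slope | Detection: FluoZin2-AM (0.5 µM) fluorescence, 480 nm ex/540 nm em, 1 Hz kinetic imaging | Incubation: Overnight culture 37 °C, dye loading 48 min | Reagent: Thallium stimulus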

[3] = biological target: Solute carrier family 12 member 5 (Homo sapiens) (UniProt Q9H2X9); assay: retest of KCC2 transport modulation, ouabain-free – cell-based, HEK293 KCC2, thallium flux, FluoZin2, secondary assay 2, confirmation (AID 1715;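 active = thallium flux slope more than 3 SD above or below the plate's solvent-only control mean, mostly below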;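 note: raw slope with 0.1% DMSO as baseline and bumetanide as block control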); conditions: HEK293-KCC2, thallium flux FluoZin2 fluorescence; at 10 µM; actives lie on both sides; F/F0 rise rate, 10–20 s post-thallium
[4] = compound effects on native HEK Tl+ uptake – HEK cells, counterscreen 1, counter-screen for KCC2 modulator project, confirmation (AID 1716;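 active = thallium flux rate significantly above the same plate's solvent-only control wells, beyond their mean plus 3 SD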); conditions: HEK293 parental cells, thallium flux FluoZin2, ouabain; at 10 µM; baseline-ratio fluorescence slope, 10–20 s after thallium
[5] = biological target: Solute carrier family 12 member 5 (Homo sapiens) (UniProt Q9H2X9); assay: modulation of KCC2 thallium flux in HEK cells – cell-based, ouabain, retest, confirmation (AID 1717;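 active = thallium flux slope beyond 3 SD from same-plate DMSO control mean in most replicates, usually higher, sometimes lower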;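 note: slope of initial-normalized fluorescence between seconds 10 and 20 after thallium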); conditions: HEK293-KCC2, thallium flux FluoZin2 fluorescence, at 10 µM, bidirectional: low = inhibitor, high = activator
[6] = native HEK Tl+ uptake effects, second counter-screen – HEK cells, counterscreen 2, counter-screen for KCC2 modulator project, confirmation (AID 1718;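 active = thallium flux slope above the same plate's solvent-control mean plus 3 SD in both duplicate wells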;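 note: run without ouabain in cells lacking the KCC2 cotransporter; slope of fluorescence scaled to its starting value between 10 and 20 s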); conditions: HEK293 parental, thallium flux FluoZin-2 fluorescence slope; at 10 µM
Method in brief: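 Material: parental HEK cells. Medium: HBSS, 20 mM HEPES. Reagent: thallium sulfate stimulus, 12 mM in buffer, pH 7.3. Incubation: overnight cell culture at 37 °C, 48 min dye loading, compound before thallium. Signal: FluoZin-2 fluorescence kinetics. Read-out basis: thallium influx rate. Repeats: Per-replicate slope values.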

In the case of `N=c1oc2ccccc2cc1C(=O)N/N=C/c1ccccc1`, the normalised thallium flux (F/F0 slope) [1] is reported as 0.00592 (active), the normalized thallium flux [2] is reported as 0.00648 and the normalized thallium flux [3] is reported as 0.0291. The thallium flux rate (normalised fluorescence) [4] was 0.00736 and the raw Tl+ flux slope (below DMSO = inhibition, above = activation) [5] was 0.0198 (active).

For `C=CCNC(=S)NNC(=O)COc1c(Cl)cc(Cl)cc1Cl`, the normalised thallium flux (F/F0 slope) [1] was 0.0146 (active), the normalized thallium flux [2] was 0.0275 (active) and the normalized thallium flux [3] was 0.0376. For the same compound, the thallium flux rate (normalised fluorescence) [4] was 0.0266 (active) and the raw Tl+ flux slope (below DMSO = inhibition, above = activation) [5] was 0.03 (active).

In the case of `Cc1ccc(N2C(=O)C(Cc3ccccc3)NC2=S)cc1` (centres undefined), the normalised thallium flux (F/F0 slope) [1] is reported as 0.00991, the normalized thallium flux [2] is reported as 0.0247 (active) and the normalized thallium flux [3] is reported as 0.032. For the same compound, the thallium flux rate (normalised fluorescence) [4] was 0.0128 (active) and the raw Tl+ flux slope (below DMSO = inhibition, above = activation) [5] was 0.0236.

In the case of `CCCn1c(=S)[nH]c2ccc(C(F)(F)F)cc21`, the normalised thallium flux (F/F0 slope) [1] is reported as 0.00727, the normalized thallium flux [2] is reported as 0.0987 (active) and the normalized thallium flux [3] is reported as 0.0617 (active). The thallium flux rate (normalised fluorescence) [4] was 0.0842 (active), the raw Tl+ flux slope (below DMSO = inhibition, above = activation) [5] was 0.0775 (active) and the thallium flux slope [6] was 0.0576 (active).

In the case of `COc1ccccc1/C=C/C=N/n1c(-c2ccc(Cl)cc2Cl)n[nH]c1=S`, the normalised thallium flux (F/F0 slope) [1] is reported as 0.0112, the normalized thallium flux [2] is reported as 0.0155 (active) and the normalized thallium flux [3] is reported as 0.0312. For the same compound, the thallium flux rate (normalised fluorescence) [4] was 0.0105 (active), the raw Tl+ flux slope (below DMSO = inhibition, above = activation) [5] was 0.0229 and the thallium flux slope [6] was 0.011.

For `Cc1ccc(/C=N/NC(=S)NC2CCCCC2)o1`, the normalised thallium flux (F/F0 slope) [1] was 0.0109, the normalized thallium flux [2] was 0.0268 (active) and the normalized thallium flux [3] was 0.0327. The thallium flux rate (normalised fluorescence) [4] was 0.0111 (active) and the raw Tl+ flux slope (below DMSO = inhibition, above = activation) [5] was 0.0502 (active).

In the case of `Cc1nnc(SC(C(=O)Nc2cc(Cl)cc(Cl)c2)c2ccccc2)[nH]c1=O` (centres undefined), the normalised thallium flux (F/F0 slope) [1] is reported as 0.00885, the normalized thallium flux [2] is reported as 0.00559 and the normalized thallium flux [3] is reported as 0.0302. The thallium flux rate (normalised fluorescence) [4] was 0.00486 (active) and the raw Tl+ flux slope (below DMSO = inhibition, above = activation) [5] was 0.0159 (active).

`COc1ccc(NC(=O)COC(=O)c2ccc(NS(=O)(=O)/C=C/c3ccccc3)cc2)cc1` gave a normalised thallium flux (F/F0 slope) [1] of 0.00992, a normalized thallium flux [2] of 0.00679 and a normalized thallium flux [3] of 0.0304. For the same compound, the thallium flux rate (normalised fluorescence) [4] was 0.00722 and the raw Tl+ flux slope (below DMSO = inhibition, above = activation) [5] was 0.0244.

`COc1ccc(NC(=O)N2CCC(Cc3ccccc3)CC2)cc1` showed a normalised thallium flux (F/F0 slope) [1] of 0.00655, a normalized thallium flux [2] of 0.00529 and a normalized thallium flux [3] of 0.0303. The thallium flux rate (normalised fluorescence) [4] was 0.00728 and the raw Tl+ flux slope (below DMSO = inhibition, above = activation) [5] was 0.0137 (active).

In the case of `NC(=O)NC(=O)CSc1nc2cc([N+](=O)[O-])ccc2n1-c1cccc(C(F)(F)F)c1`, the normalised thallium flux (F/F0 slope) [1] is reported as 0.00549, the normalized thallium flux [2] is reported as 0.0122 (active) and the normalized thallium flux [3] is reported as 0.0326. For the same compound, the thallium flux rate (normalised fluorescence) [4] was 0.0113 (active).

With `CCc1cc(-c2n[nH]c(=S)n2CC(C)C)cs1` the normalised thallium flux (F/F0 slope) [1] was 0.0137 (active), the normalized thallium flux [2] was 0.0351 (active) and the normalized thallium flux [3] was 0.0359. The thallium flux rate (normalised fluorescence) [4] was 0.0146 (active), the raw Tl+ flux slope (below DMSO = inhibition, above = activation) [5] was 0.0381 (active) and the thallium flux slope [6] was 0.0129 (active).

For `COc1ccc2[nH]c(=S)cc(C)c2c1`, the normalised thallium flux (F/F0 slope) [1] was 0.00897, the normalized thallium flux [2] was 0.0111 (active) and the normalized thallium flux [3] was 0.0317. For the same compound, the thallium flux rate (normalised fluorescence) [4] was 0.0146 (active), the raw Tl+ flux slope (below DMSO = inhibition, above = activation) [5] was 0.0267 and the thallium flux slope [6] was 0.0122 (active).

In the case of `S=c1nccc(-c2cc(Cl)sc2Cl)[nH]1`, the normalised thallium flux (F/F0 slope) [1] is reported as 0.00959, the normalized thallium flux [2] is reported as 0.0101 (active) and the normalized thallium flux [3] is reported as 0.0372. For the same compound, the thallium flux rate (normalised fluorescence) [4] was 0.0107 (active).

With `O=c1oc2ccccc2cc1-c1cn(-c2ccccc2)c(=S)[nH]1` the normalised thallium flux (F/F0 slope) [1] was 0.00633, the normalized thallium flux [2] was 0.0198 (active) and the normalized thallium flux [3] was 0.0319. The thallium flux rate (normalised fluorescence) [4] was 0.0191 (active), the raw Tl+ flux slope (below DMSO = inhibition, above = activation) [5] was 0.0289 (active) and the thallium flux slope [6] was 0.0141 (active).

For `Cc1ccccc1N/N=C/c1ccc(N2CCOCC2)cc1`, the normalised thallium flux (F/F0 slope) [1] was 0.0119 (active), the normalized thallium flux [2] was 0.00874 (active) and the normalized thallium flux [3] was 0.0362. For the same compound, the thallium flux rate (normalised fluorescence) [4] was 0.00826 and the raw Tl+ flux slope (below DMSO = inhibition, above = activation) [5] was 0.0234.

In the case of `CS(=O)(=O)c1sc(C(=O)NC(=S)Nc2ccc(OC(F)(F)F)cc2)c2c1C=CCC2`, the normalised thallium flux (F/F0 slope) [1] is reported as 0.00979, the normalized thallium flux [2] is reported as 0.0362 (active) and the normalized thallium flux [3] is reported as 0.0324. For the same compound, the thallium flux rate (normalised fluorescence) [4] was 0.0134 (active) and the raw Tl+ flux slope (below DMSO = inhibition, above = activation) [5] was 0.0498 (active).

For `S=C(NN=C1CCN(Cc2ccccc2)CC1)NC1CCCCC1`, the normalised thallium flux (F/F0 slope) [1] was 0.0184, the normalized thallium flux [2] was 0.00465 and the normalized thallium flux [3] was 0.0249 (active). The thallium flux rate (normalised fluorescence) [4] was 0.00811, the raw Tl+ flux slope (below DMSO = inhibition, above = activation) [5] was 0.0155 (active) and the thallium flux slope [6] was 0.0111.

Work on `Cc1cc(C)nc(SC(C)C(=O)N/N=C/c2cccs2)n1` (centres undefined) yielded a normalised thallium flux (F/F0 slope) [1] of 0.00759, a normalized thallium flux [2] of 0.00586 and a normalized thallium flux [3] of 0.0302. For the same compound, the thallium flux rate (normalised fluorescence) [4] was 0.00741, the raw Tl+ flux slope (below DMSO = inhibition, above = activation) [5] was 0.0216 and the thallium flux slope [6] was 0.00957.

With `CCOC(=O)CSc1nnc(CNC(=O)c2cccs2)n1-c1ccccc1` the normalised thallium flux (F/F0 slope) [1] was 0.00872, the normalized thallium flux [2] was 0.00583 and the normalized thallium flux [3] was 0.0307. For the same compound, the thallium flux rate (normalised fluorescence) [4] was 0.00776, the raw Tl+ flux slope (below DMSO = inhibition, above = activation) [5] was 0.0178 and the thallium flux slope [6] was 0.0106.

`CCOc1ccccc1C1CC(c2ccc(Cl)cc2)Nc2nc(N)nn21` (centres undefined) showed a normalised thallium flux (F/F0 slope) [1] of 0.0061, a normalized thallium flux [2] of 0.00475 and a normalized thallium flux [3] of 0.0277. It also gave a thallium flux rate (normalised fluorescence) [4] of 0.00745, a raw Tl+ flux slope (below DMSO = inhibition, above = activation) [5] of 0.0177 and a thallium flux slope [6] of 0.00975.

In the case of `O=[N+]([O-])c1c(NCCO)cc(Sc2nc3ccccc3s2)c2nonc12`, the normalised thallium flux (F/F0 slope) [1] is reported as 0.0147 (active), the normalized thallium flux [2] is reported as 0.0297 (active) and the normalized thallium flux [3] is reported as 0.0332. For the same compound, the thallium flux rate (normalised fluorescence) [4] was 0.0134 (active), the raw Tl+ flux slope (below DMSO = inhibition, above = activation) [5] was 0.0556 (active) and the thallium flux slope [6] was 0.0128 (active).

`O=S(=O)(c1ccc(F)cc1)N1CCN(C(=S)NCc2ccco2)CC1` gave a normalised thallium flux (F/F0 slope) [1] of 0.0076, a normalized thallium flux [2] of 0.0054 and a normalized thallium flux [3] of 0.0354. It also gave a thallium flux rate (normalised fluorescence) [4] of 0.00396, a raw Tl+ flux slope (below DMSO = inhibition, above = activation) [5] of 0.0185 and a thallium flux slope [6] of 0.0111.

From PubChem BioAssay
